Results from ChEMBL document CHEMBL1926514, “Pyridobenzothiazole derivatives as new chemotype targeting the HCV NS5B polymerase” (Bioorg Med Chem, 2012).
Activity calls are given as the source filed them. The calls are words filed in the database; no cut-off is given here.

Columns and labels:
Hepatitis C virus [1] = experiment: Inhibition of HCV genotype 1b recombinant NS5B Cdelta21 polymerase expressed in Escherichia coli assessed as [3H]UTP incorporation into RNA/RNA homopolymeric template (rA)40/(rU)20 at 10 uM after 40 mins by liquid scintillation counting in presence of increase concentration of UTP; settings: Hepatitis C virus subtype 1b
Outline: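 NS5BΔC21 [³H]-UTP incorporation assay on (rA)40/(rU)20 at 25 °C for 40 min, with filter-binding scintillation read-out. Inhibition was measured at varying UTP concentrations; inhibitor was preincubated 5 min on ice with enzyme and RNA template.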

Hepatitis C virus [2] = experiment: Antiviral activity against HCV genotype 1b infected in human HuH5.2 cells assessed as inhibition of […] after 72 hrs by luciferase reporter gene assay; type: functional, organism-based, Hepacivirus hominis; settings: Huh-5-2, 72 h
Outline: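 Four-step 1-to-5 dilution series were tested for 72 h at 37 °C, 5% CO₂. Cells were washed with PBS and lysed 5 min at room temperature, and luciferase luminescence was read as % of untreated controls. EC50 and EC90 came from dose–response curves; at least three independent experiments.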

Hepatitis C virus [3] = experiment: Inhibition of HCV genotype 1b recombinant NS5B Cdelta21 polymerase expressed in Escherichia coli assessed as [3H]UTP incorporation into RNA/RNA homopolymeric template (rA)40/(rU)20 at 10 uM after 40 mins by liquid scintillation counting in presence of increase concentration of RNA primer/template; settings: Hepatitis C virus subtype 1b
Outline: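 NS5BΔC21 [³H]-UTP incorporation assay on (rA)40/(rU)20 at 25 °C for 40 min, with DE-81 filter scintillation read-out. Inhibitor was held at a fixed subsaturating dose while the RNA primer/template was raised across two increasing doses; inhibitor was preincubated 5 min on ice with enzyme and RNA before UTP addition.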

[4] = Cytotoxicity against human HuH5.2 cells after 72 hrs by MTS assay; type: cell-based, Huh-5-2
Outline: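 Metabolic activity was read as absorbance at 498 nm, with OD converted to % of untreated controls. CC50 came from the dose–response curve as 50% reduction of metabolic activity.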

Hepatitis C virus [5] = experiment: Inhibition of HCV genotype 1b recombinant NS5B Cdelta21 polymerase expressed in Escherichia coli assessed as [3H]UTP incorporation into RNA/RNA homopolymeric template (rA)40/(rU)20 after 40 mins by liquid scintillation counting; set-up: species or system Hepatitis C virus subtype 1b
Outline: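 E. coli-expressed NS5BΔC21 (genotype 1b), purified on DEAE and heparin columns, was used at 25–50 nM. Buffer: 50 mM Tris–HCl pH 8.0, 1 mM DTT, 0.25 mg/mL BSA, 0.25 mM MnCl₂, with (rA)40/(rU)20 primer/template. Inhibitor was preincubated 5 min on ice with enzyme and RNA, then [³H]-UTP (37 Ci/mmol) was added for 40 min at 25 °C. Product was captured on DE-81 filters and counted by scintillation. IC50 is the mean of at least three experiments.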

Row | SMILES | EC50 (Hepatitis C virus [2]) [µM] | IC50 (Hepatitis C virus [5]) [µM] | inhibition (Hepatitis C virus [1]) | inhibition (Hepatitis C virus [3]) | CC50 at 72 h [4] [µM]
1 | CC(C)CCOc1ccc2sc3c(C(=O)O)cc(-c4ccccc4)c(=O)n3c2c1 | 54 | > 40 | – | – | 55
2 | O=C(O)c1cc(-c2ccccc2)c(=O)n2c1sc1ccc(F)cc12 | > 100 | > 40 | – | – | > 100
3 | O=C(O)c1cc(-c2ccccc2)c(=O)n2c1S(=O)(=O)c1ccc(OC3CCCCC3)cc1-2 | 55.8 | 19 | Active | inactive | > 100
4 | COc1ccc2sc3c(C(=O)O)cc(-c4ccccc4)c(=O)n3c2c1 | 51.2 | > 40 | – | – | 51.8
5 | O=C(O)c1cc(-c2ccccc2)c(=O)n2c1S(=O)(=O)c1ccc(F)cc1-2 | 66 | > 40 | – | – | > 100
6 | O=C(O)c1ccc(=O)n2c1sc1ccc(OC3CCCCC3)cc12 | > 100 | > 40 | – | – | > 100
7 | O=C(O)C1=CC(=C(c2ccc(O)c(C(=O)O)c2)c2ccc(O)c(C(=O)O)c2)C=CC1=O [AURINTRICARBOXYLIC ACID] | – | 15 | – | – | –
8 | COc1ccc2c(c1)-n1c(c(C(=O)O)cc(-c3ccccc3)c1=O)S2(=O)=O | 89.7 | > 40 | – | – | > 100

Further lines, with some results ahead:

Row | EC50 (Hepatitis C virus [2]) [µM] | IC50 (Hepatitis C virus [5]) [µM] | SMILES | inhibition (Hepatitis C virus [1]) | inhibition (Hepatitis C virus [3]) | CC50 at 72 h [4] [µM]
9 | > 100 | 11 | O=C(O)c1cc(-c2ccccc2)c(=O)n2c1sc1ccc(OC3CCCCC3)cc12 | Active | inactive | > 100
10 | 53.5 | > 40 | O=C(O)c1cc(C2CCCCC2)c(=O)n2c1sc1ccccc12 | – | – | > 100
11 | > 100 | > 40 | CC(=O)c1cc(C(=O)O)c2sc3ccc(OC4CCCCC4)cc3n2c1=O | – | – | > 100
12 | > 56.5 | 23 | O=C(O)c1cc(C2CCCCC2)c(=O)n2c1sc1ccc(OC3CCCCC3)cc12 | Active | inactive | > 56.5
